According to ChEMBL document CHEMBL2069294, “Synthesis and evaluation of hybrid drugs for a potential HIV/AIDS-malaria combination therapy” (Bioorg Med Chem, 2012):
Activity calls are given as the source filed them. The calls are words filed in the database; no cut-off is given here.

Columns and labels:
[1] = tested on: Human immunodeficiency virus 1; assay: Antiviral activity against VSV-G pseudotyped HIV1 lentiviral particles infected in human HeLa cells incubated for 48 hrs by spectrofluorometry; type: functional, organism-based
[2] = Selectivity index, ratio of CC50 for human HeLa cells to IC50 for Plasmodium falciparum 3D7 ring stage cells; type: functional
Summary of the method: (§1)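 Ratio of HeLa MTT CC50 to Malstat IC50 against the stated P. falciparum strain (ring-stage, triplicate, 1% parasitemia).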

HeLa = assay: Cytotoxicity against human HeLa cells by MTT assay; type: cell-based
Summary of the method: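 MTT reduction assay on HeLa cells (DMEM, 10% heat-inactivated FCS) with serial dilutions; CC50 taken as concentration giving 50% growth inhibition, ± SEM.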

[3] = Selectivity index, ratio of CC50 for human HeLa cells to IC50 for Plasmodium falciparum Dd2 ring stage cells; type: functional; summary of the method: as §1
Plasmodium falciparum [4] = assay: Antiplasmodial activity against drug resistant Plasmodium falciparum Dd2 ring stage cells assessed as reduction parasitemia by Malstat assay; type: functional, organism-based
Plasmodium falciparum [5] = assay: Antiplasmodial activity against Plasmodium falciparum 3D7 ring stage cells assessed as reduction parasitemia by Malstat assay; type: functional, organism-based
[6] = Selectivity index, ratio of CC50 for human HeLa cells to IC50 for VSV-G pseudotyped HIV1 lentiviral particles; type: functional
Summary of the method: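 Ratio of HeLa MTT CC50 to IC50 in the 48 h VSV-G-pseudotyped HIV-1 reporter assay in HeLa cells.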

Plasmodium falciparum [7] = assay: Antiplasmodial activity against Plasmodium falciparum NF54 assessed as reduction in stage IV and V gametocyte formation at IC50 level incubated for 48 hrs measured 7 days post compound wash by Giemsa staining; type: functional, organism-based
Blood [8] = assay: Drug metabolism in C57/BL6 mouse blood assessed as azidothymidine level at 20 mg/kg, po dissolved in 10% DMSO; type: ADME, organism-based; set-up: dose 20 mg/kg, route oral; conditions: in vivo
Summary of the method: (§2)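 Male C57/BL6 mice given 20 mg/kg by oral gavage (200 µl) in 10% DMSO (resuspended precipitate) or Pheroid vesicles; tail blood at 30–480 min (DMSO) or 10–420 min (Pheroid), plasma separated; parent, AZT and DHA quantified by LC–MS/MS after acetonitrile extraction with deoxythymidine internal standard, calibration in plasma.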

Blood [9] = assay: Drug metabolism in C57/BL6 mouse blood assessed as dihydroartemisinin level at 20 mg/kg, po dissolved in 10% DMSO; type: ADME, organism-based; set-up: dose 20 mg/kg, route oral; conditions: in vivo; summary of the method: as §2
Mus musculus = assay: Toxicity in Plasmodium […] N infected in C57/BL6 mouse assessed as parasitemia at 20 mg/kg, po dosed 30 mins post parasite infection and same dose repeated on days 1, 2 and 3 post infection measured on parasitemia day 2 to 7; type: organism-based; set-up: dose 20 mg/kg, route oral; conditions: in vivo, 0.5 h
Summary of the method: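 Infected mice dosed orally at 20 mg/kg on days 0–3 (first dose 30 min after intraperitoneal infection); death of treated infected mice before day 6 counted as toxic death; parasitemia followed on Giemsa smears to day 7.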

[10] = Prodrug release in buffer assessed as azidothymidine level; type: physicochemical
Plasma [11] = assay: Drug metabolism in C57/BL6 mouse plasma assessed as dihydroartemisinin level at 20 mg/kg, po dissolved in 10% DMSO; type: ADME, organism-based; set-up: dose 20 mg/kg, route oral; conditions: in vivo; summary of the method: as §2
[12] = Drug metabolism in C57/BL6 mouse liver microsomes measured after 15 mins; type: ADME, Microsome; conditions: read-out: Drug metabolism
Summary of the method: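 Compound at 1 µM final incubated at 37 °C with mouse liver microsomes (0.2 mg/ml protein) in phosphate buffer pH 7.4; started with 1 mM NADPH; aliquots at 0, 15, 30, 45 min quenched in cold acetonitrile; parent remaining (% of time zero) and released AZT/DHA measured by LC–MS/MS.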

Plasma [13] = assay: Drug metabolism in C57/BL6 mouse plasma assessed as azidothymidine level at 20 mg/kg, po dissolved in 10% DMSO; type: ADME, organism-based; set-up: dose 20 mg/kg, route oral; conditions: in vivo; summary of the method: as §2
[14] = Cmax in C57/BL6 mouse plasma at 20 mg/kg, po dissolved in Pheroid formulation; type: ADME, organism-based; set-up: dose 20 mg/kg, route oral; summary of the method: as §2
Plasma [15] = assay: Drug metabolism in C57/BL6 mouse plasma assessed as azidothymidine level at 20 mg/kg, po dissolved in Pheroid formulation; type: ADME, organism-based; set-up: dose 20 mg/kg, route oral; conditions: in vivo; summary of the method: as §2
[16] = tested on: Human immunodeficiency virus 1; assay: Antiviral activity against HIV1 NL43 infected din human MT4 cells pre-incubated in presence of compound for 48 hrs followed by TZM cells infection with compound treated virus supernatant by X-gal staining based microscopy; type: functional, organism-based; conditions: Human immunodeficiency virus 1, NL43, TZM
Summary of the method: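 MT4 co-culture with NL43 HIV-1 preincubated 4 h at 37 °C, then compounds in DMSO added at six concentrations for 48 h; cell-free supernatant used to infect TZM cells in triplicate; after 2 days cells fixed (acetone/ethanol), X-Gal stained 2–4 h, blue cells counted; uninfected and untreated-infected wells set as 100% and 0% activity.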

Blood [17] = assay: Drug metabolism in C57/BL6 mouse blood assessed as dihydroartemisinin level at 20 mg/kg, po dissolved in Pheroid formulation; type: ADME, organism-based; set-up: dose 20 mg/kg, route oral; conditions: in vivo; summary of the method: as §2
Blood [18] = assay: Drug metabolism in C57/BL6 mouse blood assessed as azidothymidine level at 20 mg/kg, po dissolved in Pheroid formulation; type: ADME, organism-based; set-up: dose 20 mg/kg, route oral; conditions: in vivo; summary of the method: as §2
Plasma [19] = assay: Drug metabolism in C57/BL6 mouse plasma assessed as dihydroartemisinin level at 20 mg/kg, po dissolved in Pheroid formulation; type: ADME, organism-based; set-up: dose 20 mg/kg, route oral; conditions: in vivo; summary of the method: as §2
[20] = Prodrug release in buffer assessed as dihydroartemisinin level; type: physicochemical
[21] = Plasmodium falciparum, 3D7, read-out: IC50
[22] = Human immunodeficiency virus 1, HeLa, 48 h, read-out: IC50

Compound | IC50 ([1]; hela) | Ratio CC50/IC50 [2] | IC50 (HeLa) | Ratio CC50/IC50 [3] | IC50 (Plasmodium falciparum [4]) | IC50 (Plasmodium falciparum [5]; [21]) | IC50 [1, 22] | Ratio CC50/IC50 [6] | other results
Cc1cn([C@H]2C[C@H](NC(=O)NCCCCCNc3ccnc4cc(Cl)ccc34)[C@@H](CO)O2)c(=O)[nH]c1=O | Not Active | >19.3 | > 100000 nM | >12.5 | 8020 nM | 5180 nM |  |  | 
Cc1cn([C@H]2C[C@H](n3cc(CO[C@H]4O[C@@H]5O[C@@]6(C)CC[C@H]7[C@H](C)CC[C@@H]([C@H]4C)[C@@]57OO6)nn3)[C@@H](CO)O2)c(=O)[nH]c1=O |  | >370.4 | > 100000 nM | >1000 | 100 nM | 270 nM | 11100 nM | >9 | 
Cc1cn([C@H]2C[C@H](NC(=O)CC3CCC4(CC3)OOC3(OO4)C4CC5CC(C4)CC3C5)[C@@H](CO[Si](c3ccccc3)(c3ccccc3)C(C)(C)C)O2)c(=O)[nH]c1=O (stereo partly drawn) | Not Active | >370.4 | > 100000 nM | >526.3 | 190 nM | 270 nM |  |  | 
Cc1cn([C@H]2C[C@H](NC(=O)NCCCCCNc3ccnc4cc(Cl)ccc34)[C@@H](CO[Si](c3ccccc3)(c3ccccc3)C(C)(C)C)O2)c(=O)[nH]c1=O |  | 62.3 | 36100 nM | 451.6 | 80 nM | 580 nM | 7920 nM | 4.6 | 
C[C@H]1[C@@H](O)O[C@@H]2O[C@@]3(C)CC[C@H]4[C@H](C)CC[C@@H]1[C@@]24OO3 [ARTENIMOL] | Not Active | >3333.3 | > 100000 nM |  | 10 nM | 30 nM |  |  | inhibition (Plasmodium falciparum [7]): Active
Cc1cn([C@H]2C[C@H](NC(=O)CC3CCC4(CC3)OOC3(OO4)C4CC5CC(C4)CC3C5)[C@@H](CO)O2)c(=O)[nH]c1=O (stereo partly drawn) | Not Active | 106.3 | 23400 nM | 233.8 | 100 nM | 220 nM |  |  | 
Cc1cn([C@H]2C[C@H](NC(=O)C(=O)NCCCCCNc3ccnc4cc(Cl)ccc34)[C@@H](CO)O2)c(=O)[nH]c1=O | Not Active | >51.5 | > 100000 nM | >9.5 | 10600 nM | 1940 nM |  |  | 
Cc1cn([C@H]2C[C@H](NC(=O)C(=O)NCCCCCNc3ccnc4cc(Cl)ccc34)[C@@H](CO[Si](c3ccccc3)(c3ccccc3)C(C)(C)C)O2)c(=O)[nH]c1=O |  | 75.4 | 28600 nM | 358.1 | 80 nM | 380 nM | 900 nM | 31.8 | 
Cc1cn([C@H]2C[C@H](N=[N+]=[N-])[C@@H](CO)O2)c(=O)n(Cc2cccc(Nc3ccnc4cc(Cl)ccc34)c2)c1=O |  | >625 | > 100000 nM | >454.5 | 220 nM | 160 nM | 1760 nM | >56.8 | 
Cc1cn([C@H]2C[C@H](N=[N+]=[N-])[C@@H](CO)O2)c(=O)n(CCNc2ccnc3cc(Cl)ccc23)c1=O |  | >217.4 | > 100000 nM | >153.8 | 650 nM | 460 nM | 7150 nM | >14 | 
COc1cc(NC(C)CCCN)c2ncccc2c1 (stereo not drawn) |  |  |  |  |  |  |  |  | inhibition (Plasmodium falciparum [7]): Active
Cc1cn([C@H]2C[C@H](N=[N+]=[N-])[C@@H](CO)O2)c(=O)[nH]c1=O [ZIDOVUDINE] |  |  | > 100000 nM |  |  |  | 40 nM |  | IC50 (Plasmodium falciparum [5]): Not Active
OCCNc1ccnc2cc(Cl)ccc12 | Not Active | >45.5 | > 100000 nM | >58.1 | 1720 nM | 2200 nM |  |  | 
Cc1cn([C@H]2C[C@H](NC(=O)NCCNc3ccnc4cc(Cl)ccc34)[C@@H](CO)O2)c(=O)[nH]c1=O | Not Active | >28.3 | > 100000 nM | >3.2 | 31600 nM | 3530 nM |  |  | 
Cc1cn([C@H]2C[C@H](NC(=O)NCCNc3ccnc4cc(Cl)ccc34)[C@@H](CO[Si](c3ccccc3)(c3ccccc3)C(C)(C)C)O2)c(=O)[nH]c1=O | Not Active | 64.3 | 23800 nM | 69.9 | 340 nM | 370 nM |  |  | 
NCCNc1ccnc2cc(Cl)ccc12 | Not Active | 2114.7 | 63400 nM | 275.8 |  | 30 nM |  |  | 
CCN(CC)CCCC(C)Nc1ccnc2cc(Cl)ccc12 (stereo not drawn) [CHLOROQUINE] |  |  | > 100000 nM |  |  |  | 12500 nM |  | 
Cc1nnc(C(=O)NC(C)(C)c2nc(C(=O)NCc3ccc(F)cc3)c(O)c(=O)n2C)o1 [RALTEGRAVIR] |  |  | > 100000 nM |  |  |  | 10 nM | >10000 | IC50 (Plasmodium falciparum [5]): Not Active
CCOC(=O)C(=O)N[C@H]1C[C@H](n2cc(C)c(=O)[nH]c2=O)O[C@@H]1CO[Si](c1ccccc1)(c1ccccc1)C(C)(C)C | Not Active | 5.75 | 64000 nM | 5.3 | 12100 nM | 11100 nM |  |  | 
Cc1cn([C@H]2C[C@H](N=[N+]=[N-])[C@@H](CO[C@H]3O[C@@H]4O[C@@]5(C)CC[C@H]6[C@H](C)CC[C@@H]([C@H]3C)[C@@]46OO5)O2)c(=O)[nH]c1=O |  | >3333.3 | > 100000 nM | >10000 | 10 nM | 30 nM | 2860 nM | >35 | Drug metabolism (Blood [8]): Active; Drug metabolism (Blood [9]): Not Active; Activity (Mus musculus): Non-toxic; inhibition (Plasmodium falciparum [7]): Active; Drug metabolism [10]: Active; Drug metabolism (Plasma [11]): Active; metabolised at 0.25 h [12]: > 90%; Drug metabolism (Plasma [13]): Not Active; Cmax [14]: 40 ng/mL; Drug metabolism (Plasma [15]): Active; IC50 [16]: 486 nM; Drug metabolism (Blood [17]): Not Active; Drug metabolism (Blood [18]): Active; Drug metabolism (Plasma [19]): Active; Drug metabolism [20]: Not Active
OCc1cccc(Nc2ccnc3cc(Cl)ccc23)c1 | Not Active | >70.4 | > 100000 nM | >68.5 | 1460 nM | 1420 nM |  |  | 
NCCCCCNc1ccnc2cc(Cl)ccc12 | Not Active | >435.7 | 56600 nM | >246.3 | 230 nM | 130 nM |  |  | 
